Several values for one entry are separate records, joined by “and”; a condition that tells them apart may be missing. Equal values may be shown once.
System: HEK-293T
Test: Multiplex assay against HEK293T
Assay type: toxicity, cell-based
Conditions: human
In short: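 On a CQ1 microscope at 37°C and 5% CO2, live cells were imaged after compound addition. They had been stained at seeding with Hoechst33342, BioTracker Green Microtubule Cytoskeleton Dye, MitoTracker Red and Annexin V Alexa Fluor 680. CellPathfinder machine-learning gating assigned cells to Hoechst high-intensity objects or normal cells, normal cells to healthy, pyknosed or fragmented nuclei, and pyknosed cells to mitotic or apoptotic. Tubulin, mitochondrial-mass and membrane-permeability phenotypes are per cents of healthy-nucleus cells.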

[1] = 12 h, 1 µM, compound concentration 1 uM
[2] = 12 h, 10 µM, compound concentration 10 uM
[3] = 24 h, 1 µM, compound concentration 1 uM
[4] = 24 h, 10 µM, compound concentration 10 uM
[5] = 48 h, 1 µM, compound concentration 1 uM
[6] = 48 h, 10 µM, compound concentration 10 uM

Structure (SMILES): CC(C)c1ccc(/C=N/NC(=O)c2ccc(O)cc2)cc1
- Population Apoptotic (%) [1]: 6.34% and 9.68%
- Population Fragmented Nuclei (%) [1]: 1.61% and 0.64%
- Population Healthy Nuclei (%) [1]: 60.22% and 20.38%
- Population Hoechst High Intensity Objects (%) [1]: 0.53% and 0%
- Population Membrane Permeable-Phenotype (%) [1]: 0.45% and 0%
- Population Mitochondria Different-Phenotype (%) [1]: 40.62% and 43.75%
- Population Mitotic Cells (%) [1]: 93.66% and 90.32%
- Population Normal (%) [1]: 99.47% and 100%
- Population Pyknosed Nuclei (%) [1]: 38.17% and 78.98%
- Total Cell Count [1]: 374 and 157
- Population Apoptotic (%) [2]: 12.69% and 7.75%
- Population Fragmented Nuclei (%) [2]: 8.73% and 1.3%
- Population Hoechst High Intensity Objects (%) [2]: 0.28% and 0%
- Population Membrane Permeable-Phenotype (%) [2]: 0%
- Population Mitochondria Different-Phenotype (%) [2]: 41.58% and 26.09%
- Population Mitotic Cells (%) [2]: 87.31% and 92.25%
- Population Normal (%) [2]: 99.72% and 100%
- Population Pyknosed Nuclei (%) [2]: 37.75% and 83.77%
- Total Cell Count [2]: 356 and 154
- Population Apoptotic (%) [3]: 16.67% and 14.29%
- Population Fragmented Nuclei (%) [3]: 1.59% and 2.38%
- Population Healthy Nuclei (%) [3]: 75.09% and 35.12%
- Population Hoechst High Intensity Objects (%) [3]: 0%
- Population Membrane Permeable-Phenotype (%) [3]: 0.71% and 3.39%
- Population Mitochondria Different-Phenotype (%) [3]: 15.53% and 13.56%
- Population Mitotic Cells (%) [3]: 83.33% and 85.71%
- Population Normal (%) [3]: 100%
- Population Pyknosed Nuclei (%) [3]: 23.32% and 62.5%
- Population Tubulin-Different-Phenotype (%) [3]: 14.59% and 5.08%
- Population Apoptotic (%) [4]: 14.4% and 12.98%
- Population Fragmented Nuclei (%) [4]: 6.23% and 2.06%
- Population Healthy Nuclei (%) [4]: 70.88% and 30.41%
- Population Hoechst High Intensity Objects (%) [4]: 0%
- Population Membrane Permeable-Phenotype (%) [4]: 0.78% and 0%
- Population Mitochondria Different-Phenotype (%) [4]: 15.5% and 15.25%
- Population Mitotic Cells (%) [4]: 85.6% and 87.02%
- Population Normal (%) [4]: 100%
- Population Pyknosed Nuclei (%) [4]: 22.89% and 67.53%
- Population Tubulin-Different-Phenotype (%) [4]: 5.43% and 1.69%
- Total Cell Count [4]: 546 and 194
- Population Apoptotic (%) [5]: 8.44% and 19.78%
- Population Fragmented Nuclei (%) [5]: 2.76% and 1.47%
- Population Healthy Nuclei (%) [5]: 85.78% and 53.92%
- Population Hoechst High Intensity Objects (%) [5]: 0.15% and 0%
- Population Membrane Permeable-Phenotype (%) [5]: 4.34% and 1.82%
- Population Mitochondria Different-Phenotype (%) [5]: 13.72% and 24.55%
- Population Mitotic Cells (%) [5]: 91.56% and 80.22%
- Population Normal (%) [5]: 99.85% and 100%
- Population Apoptotic (%) [6]: 10.39% and 16.36%
- Population Fragmented Nuclei (%) [6]: 4.43% and 3.38%
- Population Healthy Nuclei (%) [6]: 84.38% and 70.05%
- Population Hoechst High Intensity Objects (%) [6]: 0.22% and 0%
- Population Membrane Permeable-Phenotype (%) [6]: 1.81% and 0.69%
- Population Mitochondria Different-Phenotype (%) [6]: 7.58% and 15.17%
- Population Mitotic Cells (%) [6]: 89.61% and 83.64%
- Population Normal (%) [6]: 99.78% and 100%
- Population Pyknosed Nuclei (%) [6]: 11.19% and 26.57%
- Population Tubulin-Different-Phenotype (%) [6]: 1.03% and 9.66%

Structure (SMILES): S=c1[nH]nc(-c2cccs2)n1-c1ccccc1
- Population Apoptotic (%) [1]: 14.62% and 11.2%
- Population Fragmented Nuclei (%) [1]: 2.05% and 4.52%
- Population Hoechst High Intensity Objects (%) [1]: 1.01% and 0%
- Population Membrane Permeable-Phenotype (%) [1]: 0% and 4.35%
- Population Mitochondria Different-Phenotype (%) [1]: 35.03% and 21.74%
- Population Mitotic Cells (%) [1]: 85.38% and 88.8%
- Population Normal (%) [1]: 98.99% and 100%
- Population Pyknosed Nuclei (%) [1]: 44.37% and 80.65%
- Total Cell Count [1]: 296 and 155
- Population Apoptotic (%) [2]: 8.82% and 18.42%
- Population Fragmented Nuclei (%) [2]: 0.89% and 2.82%
- Population Hoechst High Intensity Objects (%) [2]: 0%
- Population Membrane Permeable-Phenotype (%) [2]: 0%
- Population Mitotic Cells (%) [2]: 91.18% and 81.58%
- Population Normal (%) [2]: 100%
- Population Pyknosed Nuclei (%) [2]: 40.24% and 80.28%
- Population Tubulin-Different-Phenotype (%) [2]: 9.05% and 25%
- Total Cell Count [2]: 338 and 142
- Population Apoptotic (%) [3]: 11.36% and 17.16%
- Population Fragmented Nuclei (%) [3]: 1.73% and 2.2%
- Population Hoechst High Intensity Objects (%) [3]: 0.76% and 0%
- Population Membrane Permeable-Phenotype (%) [3]: 0.26% and 2.27%
- Population Mitochondria Different-Phenotype (%) [3]: 13.46% and 15.91%
- Population Mitotic Cells (%) [3]: 88.64% and 82.84%
- Population Normal (%) [3]: 99.24% and 100%
- Population Pyknosed Nuclei (%) [3]: 25.38% and 73.63%
- Population Tubulin-Different-Phenotype (%) [3]: 8.97% and 6.82%
- Total Cell Count [3]: 524 and 182
- Population Apoptotic (%) [4]: 17.95% and 22%
- Population Fragmented Nuclei (%) [4]: 1.78% and 2.9%
- Population Hoechst High Intensity Objects (%) [4]: 0%
- Population Membrane Permeable-Phenotype (%) [4]: 0.53% and 0%
- Population Mitochondria Different-Phenotype (%) [4]: 11.35% and 2.94%
- Population Mitotic Cells (%) [4]: 82.05% and 78%
- Population Normal (%) [4]: 100%
- Population Tubulin-Different-Phenotype (%) [4]: 9.76% and 8.82%
- Population Fragmented Nuclei (%) [5]: 2.52% and 0.96%
- Population Healthy Nuclei (%) [5]: 87.46% and 66.83%
- Population Hoechst High Intensity Objects (%) [5]: 0.07% and 0%
- Population Membrane Permeable-Phenotype (%) [5]: 4.24% and 5.04%
- Population Mitochondria Different-Phenotype (%) [5]: 13.4% and 16.55%
- Population Mitotic Cells (%) [5]: 94.07% and 77.61%
- Population Normal (%) [5]: 99.93% and 100%
- Population Apoptotic (%) [6]: 10.32% and 16.67%
- Population Fragmented Nuclei (%) [6]: 2.79% and 3.68%
- Population Healthy Nuclei (%) [6]: 86.89% and 63.19%
- Population Hoechst High Intensity Objects (%) [6]: 0%
- Population Membrane Permeable-Phenotype (%) [6]: 5.38% and 1.94%
- Population Mitochondria Different-Phenotype (%) [6]: 11.04% and 20.39%
- Population Mitotic Cells (%) [6]: 89.68% and 83.33%
- Population Normal (%) [6]: 100%

Reference: ChEMBL document CHEMBL5724801, “EUbOPEN Chemogenomics Library - Multiplex” (2024)
